In ChEMBL document CHEMBL1139068, “Amino acid-based enantiomerically pure 3-substituted 1,4-benzodiazepin-2-ones: a new class of anti-ischemic agents” (2007) one finds Activity and viability data, which are given here for 16 molecules.

A short description of assay [1]: Antiischemic activity in forebrain neurons assessed as necrotic neuronal population at 100 uM after 20 mins. The format is functional, Homo sapiens, Neuron. In short, it runs like this:
(§1)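 Isolated forebrain neurons at 1×10^6 cells/100 µl pretreated with compound (100 µM) 20 min at 37 °C, then exposed to equal volume of H2O2 (300 µM) 1 h at 37 °C; untreated cells held 1 h 20 min. Cells washed twice in cold PBS, stained FITC-Annexin V/propidium iodide 15 min at room temperature in dark. 10,000 cells read by flow cytometry (ex 488 nm; em 530, 670 nm); quadrant percentages.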

Assay [2] is described as follows: Antiischemic activity in forebrain neurons assessed as viable cells at 100 uM after 20 mins. It is filed as functional. The following applies: Homo sapiens, Neuron, read-out: Activity. Summed up: as §1
Assay [3] can be described thus: Antiischemic activity in forebrain neurons assessed as necrotic and delayed apoptotic neuronal population at 100 uM after 20 mins. It is filed as functional, Homo sapiens, Neuron. In short, it runs like this: as §1
The nature of assay [4]: Antiischemic activity in forebrain neurons assessed as apoptotic neuronal population at 100 uM after 20 mins. It is filed as functional, Homo sapiens, Neuron. In short, it runs like this: as §1

Take `O=C1Nc2ccccc2CN2C(=O)CC[C@@H]12`: the Activity in assay [1] turned out to be 5.56%; in assay [3] it was 3.75%; in assay [4], 24.62%. The viability at 100 µM in assay [2] was found to be 66.1%.

Turning to `NC(=O)CC[C@@H]1NCc2ccccc2NC1=O`, the Activity in assay [1] worked out at 4.75%; in assay [3], 3.12%; in assay [4], 24.93%. The viability at 100 µM in assay [2] amounted to 67.2%.

Regarding `CSCC[C@@H]1NCc2ccccc2NC1=O`, the Activity is 4.73% in assay [1], 3.5% in assay [3] and 9.08% in assay [4]. For the same molecule, in assay [2], the viability at 100 µM is 82.7%.

With `O=C1Nc2ccccc2CN[C@H]1Cc1ccc(OCc2ccccc2)cc1`, the Activity in assay [1] is recorded as 4.99%; in assay [3], 4.83%; in assay [4] it was 23.63%. Further, the viability at 100 µM in assay [2] is 66.5%.

With `O=C1Nc2ccccc2CN[C@@H]1Cc1c[nH]c2ccccc12`, the Activity in assay [1] was 0.5%; in assay [3] it was 3.47%; in assay [4], 21.06%. Further, the viability at 100 µM in assay [2] was found to be 75%.

As for `C[C@H]1NCc2ccccc2NC1=O`, the Activity was 0.98% in assay [1], 3.2% in assay [3] and 26.85% in assay [4]. For the same molecule, the viability at 100 µM in assay [2] turned out to be 69%.

`CSCC[C@H]1NCc2ccccc2NC1=O`: the figures for the Activity in assay [1], in assay [3] and in assay [4] were 0.52%, 3.98% and 16.96%, respectively. Also, the viability at 100 µM in assay [2] turned out to be 77.8%.

Take `O=C1Nc2ccccc2CN2CCC[C@H]12`: the Activity amounted to 0.64% in assay [1], 3.1% in assay [3] and 11.72% in assay [4]. In addition, the viability at 100 µM in assay [2] was 84.5%.

As for `O=C1Nc2ccccc2CN2CCC[C@@H]12`, the Activity in assay [1] worked out at 5.51%; in assay [3] it was 5.04%; in assay [4] it was 23.27%. Moreover, the viability at 100 µM in assay [2] worked out at 66.2%.

For `COC(=O)C[C@@H]1NCc2ccccc2NC1=O`, the Activity in assay [1] is 4.73%; in assay [3], 4.28%; in assay [4], 25.75%. Also, the viability at 100 µM in assay [2] came to 65.2%.

As to `O=C1Nc2ccccc2CN[C@@H]1Cc1ccccc1`, the Activity was 0.68% in assay [1], 0.68% in assay [3] and 17.26% in assay [4]. Also, the viability at 100 µM in assay [2] is 79%.

For the molecule `O=C1Nc2ccccc2CN[C@H]1Cc1c[nH]c2ccccc12`, the Activity in assay [1] is listed as 4.33%; in assay [3] it was 3.55%; in assay [4] it was 30.86%. Also, the viability at 100 µM in assay [2] is 61.3%.

On to `O=C1Nc2ccccc2CN[C@H]1CSCc1ccccc1`, for which the Activity in assay [1] is 5.05%; in assay [3], 4.58%; in assay [4], 26.01%. For the same molecule, in assay [2], the viability at 100 µM is 64.4%.

Consider `C[C@@H]1NCc2ccccc2NC1=O`, for which the figures for the Activity in assay [1], in assay [3] and in assay [4] were 5.35%, 4.8% and 29.47%, respectively. Besides, in assay [2], the viability at 100 µM turned out to be 60.4%.

Take `O=C1Nc2ccccc2CN[C@H]1Cc1ccccc1`: the Activity stood at 2.07% in assay [1], 1.21% in assay [3] and 25.58% in assay [4]. For the same molecule, the viability at 100 µM in assay [2] amounted to 70.1%.

`O=C1Nc2ccccc2CN2C[C@@H](O)C[C@@H]12`: the Activity in assay [1] is recorded as 5.68%; in assay [3], 3.08%; in assay [4], 3.79%. In addition, the viability at 100 µM in assay [2] is 87.5%.
